What all share (assay type): functional
The subject of experiment [1] is Mus musculus. The experiment in a line: Antitumor activity was determined for median survival of mice against P-388 leukemia in mice at a dose of 2 mg/kg. The method in brief:
(§1)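 Male B6D2F1J mice implanted ip with 10⁶ P-388 cells on day 0; test agents given ip on days 1–4 (qd × 4) in sterile saline, or in 10% Tween 80 for the lipophilic thioether. Groups of 5 treated mice, with 10–17 untreated controls per experiment. Mice weighed on days 1 and 7 to give the 7-day weight change in g and %. Survival recorded in days as median and range.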

Experiment [2] has as its system Mus musculus. Nature of the experiment: Antitumor activity was determined for average 7-day weight change against P-388 leukemia in mice at a dose of 4 mg/kg. A digest of the protocol: (§2)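 Male B6D2F1J mice given 10⁶ P-388 cells ip on day 0, then treated ip once daily on days 1-4 (qd × 4), 5 mice per dose group. Compounds dosed in sterile saline, except one lipophilic thioether given in 10% Tween 80. Mice weighed on days 1 and 7; mean weight per mouse on day 1 and 7-day weight change reported in g and as percent.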

Experiment [3] deals with Mus musculus. The experiment in a line: Antitumor activity was determined for survival range of mice against P-388 leukemia in mice at a dose of 4 mg/kg. A digest of the protocol:
as §1

The subject of experiment [4] is Mus musculus. Nature of the experiment: Antitumor activity was determined for median survival of mice against P-388 leukemia in mice at a dose of 4 mg/kg. A digest of the protocol: as §1
Experiment [5] deals with Mus musculus. The experiment in a line: Antitumor activity was determined for average 7-day weight change against P-388 leukemia in mice at a dose of 8 mg/kg. The method in brief: as §2
Experiment [6] deals with Mus musculus. Nature of the experiment: Antitumor activity was determined for 7-day average percent weight change against P-388 leukemia in mice at a dose of 8 mg/kg. The method in brief:
as §2

Experiment [7] has as its system Mus musculus. Nature of the experiment: Antitumor activity was determined for survival range of mice against P-388 leukemia in mice at a dose of 2 mg/kg. A digest of the protocol:
as §1

Experiment [8] concerns Mus musculus. The experiment in a line: Antitumor activity was determined for survival range of mice against P-388 leukemia in mice at a dose of 8 mg/kg. The method in brief:
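Male B6D2F1J mice, 5 per dose group, implanted ip with 10⁶ P-388 leukemia cells on day 0. Drug given ip daily on days 1-4 (qd × 4) in sterile saline, or in 10% Tween 80 for the butyl thioether. Survival range recorded in days. Untreated control groups had 10-17 animals per experiment. Mice weighed on days 1 and 7.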

Experiment [9] relates to Mus musculus. Nature of the experiment: Antitumor activity was determined for median survival of mice against P-388 leukemia in mice at a dose of 8 mg/kg. The method in brief:
as §1

Experiment [10] has as its system Mus musculus. The experiment in a line: Antitumor activity was determined for average weight on day 1 against P-388 leukemia in mice at a dose of 2 mg/kg. A digest of the protocol: (§3)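 Male B6D2F1J mice, groups of 5, inoculated ip with 10⁶ P-388 cells on day 0. Drug given ip on days 1-4 (qd × 4) in sterile saline, or in 10% Tween 80 for the poorly water-soluble thioether. Average weight per mouse recorded on day 1, with reweighing on day 7 for percent weight change. Untreated control groups had 10-17 animals per experiment.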

Experiment [11] relates to Mus musculus. The experiment in a line: Antitumor activity was determined for average weight on day 1 against P-388 leukemia in mice at a dose of 8 mg/kg. A digest of the protocol: as §3
Experiment [12] relates to Mus musculus. Nature of the experiment: Percent increase in life span against P-388 leukemia in mice was determined at a dose of 2 mg/kg. The note with it: P388. A digest of the protocol: (§4)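 Male B6D2F1J mice, 5 per dose group, received 10⁶ P-388 cells ip on day 0. Dosing was ip qd × 4 on days 1-4 in sterile saline, or 10% Tween 80 for the butyl thioether. Median survival times of treated (T) and untreated control (C, 10-17 mice) groups were compared: %ILS = [(T/C) − 1]100. Weights taken on days 1 and 7.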

Experiment [13] deals with Mus musculus. Nature of the experiment: Percent increase in life span against P-388 leukemia in mice was determined at a dose of 4 mg/kg. The note with it: P388. A digest of the protocol: as §4
Experiment [14] has as its system Mus musculus. The experiment in a line: Percent increase in life span against P-388 leukemia in mice was determined at a dose of 8 mg/kg. To be noted: P388. The method in brief: as §4
Experiment [15] deals with L1210. Nature of the experiment: Evaluated for cytotoxicity against L1210 mouse leukemia cells. To be noted: read-out: ID50 (the source's name). A digest of the protocol: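 L1210 murine leukemia cells in Eagle's minimal essential medium with 15% fetal calf serum, streptomycin (100 μg/mL), penicillin (100 units/mL) and 0.05 mM 2-mercaptoethanol. Cells counted by Coulter counter after 48 h exposure. ID50 is the 50% growth-inhibitory dose. Triplicate assays, standard deviation ±10%.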

The test system of experiment [16] is Mus musculus. The experiment in a line: Antitumor activity was determined for average 7-day weight change against P-388 leukemia in mice at a dose of 2 mg/kg. A digest of the protocol: as §2
The test system of experiment [17] is Mus musculus. The experiment in a line: Antitumor activity was determined for 7-day average percent weight change against P-388 leukemia in mice at a dose of 2 mg/kg. The method in brief: as §2
For experiment [18], the system named is Mus musculus. Nature of the experiment: Antitumor activity was determined for 7-day average percent weight change against P-388 leukemia in mice at a dose of 4 mg/kg. A digest of the protocol:
as §2

Experiment [19] relates to Mus musculus. Nature of the experiment: Antitumor activity was determined for average weight on day 1 against P-388 leukemia in mice at a dose of 4 mg/kg. The method in brief:
as §3

One may read the ILS as how much longer treated animals lived than controls. High values mean a large benefit in survival, low ones a small benefit in survival. Consider `O=c1[nH]c(=O)n([C@@H]2O[C@H](CO)[C@@H](O)[C@H]2O)cc1F` [5-FLUOROURIDINE], for which the Survival median is 20 in [1], 21 in [4] and 23 in [9]. Further, the Average weight in experiment [2] is recorded as -3.2 g mouse-1; in experiment [5], -6 g mouse-1; in experiment [10] it was 26 g mouse-1; in experiment [11], 25.8 g mouse-1; in experiment [16] it was 1.2 g mouse-1; in [19], 26.4 g mouse-1. The Survival range was found to be 18 in experiment [3], 18 in experiment [7] and 21 in experiment [8]. The results for the Weight change in experiment [6], in [17] and in [18] were -23%, 5% and -12%, respectively. In experiment [12], this compound returned an ILS at 2 mg/kg of 66%. In experiment [13], this compound yielded an ILS at 4 mg/kg of 75%. Also, the ILS at 8 mg/kg in [14] was determined as 91%. Further, in [15], the IC50 came out at 2.4 nM.

These data come from ChEMBL document CHEMBL1122125, “Synthesis and in vivo antitumor activity of potential 5-fluorouracil prodrugs” (1982).
